Source: PubChem BioAssay
rCAG RNA binder – binds r(CAG) RNA repeats; r(CAG) RNA repeat, TO-PRO-1 dye displacement fluorescence; inhibition, % at 3 µM; 370,000 compounds, 1.3% hits; AID 651821;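 active = inhibition above the plate cutoff, the mean of all test compounds on that plate plus 3 SD, cut at about 35% in these data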;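 also: higher means more dye released from RNA so lower well fluorescence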
NR2E3 ag-1 – human photoreceptor-specific nuclear receptor agonism; Q9Y5X4; CHO-S Gal4-NCOR/VP16-NR2E3 two-hybrid, luciferase; inhibition of corepressor binding, % at 3.98 µM; 360,000 compounds, 0.35% hits; AID 602229;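 active = inhibition above the mean of all tested compounds plus 3 SD, cut at about 70% in these data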;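 also: higher means lower luciferase signal from less NR2E3 corepressor binding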
Rev-erbA mod – modulates human Rev-erb alpha binding to DNA; activity, % at 10 µM; AID 1259318; Rev-erbα–FITC-DNA binding, fluorescence polarization, 90 min; 370,000 compounds, 0.79% hits; P20393;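 active = activity above about 14%, limit read from the data; passing the limit was not always enough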
Target sequence (P20393 whole entry, looked up): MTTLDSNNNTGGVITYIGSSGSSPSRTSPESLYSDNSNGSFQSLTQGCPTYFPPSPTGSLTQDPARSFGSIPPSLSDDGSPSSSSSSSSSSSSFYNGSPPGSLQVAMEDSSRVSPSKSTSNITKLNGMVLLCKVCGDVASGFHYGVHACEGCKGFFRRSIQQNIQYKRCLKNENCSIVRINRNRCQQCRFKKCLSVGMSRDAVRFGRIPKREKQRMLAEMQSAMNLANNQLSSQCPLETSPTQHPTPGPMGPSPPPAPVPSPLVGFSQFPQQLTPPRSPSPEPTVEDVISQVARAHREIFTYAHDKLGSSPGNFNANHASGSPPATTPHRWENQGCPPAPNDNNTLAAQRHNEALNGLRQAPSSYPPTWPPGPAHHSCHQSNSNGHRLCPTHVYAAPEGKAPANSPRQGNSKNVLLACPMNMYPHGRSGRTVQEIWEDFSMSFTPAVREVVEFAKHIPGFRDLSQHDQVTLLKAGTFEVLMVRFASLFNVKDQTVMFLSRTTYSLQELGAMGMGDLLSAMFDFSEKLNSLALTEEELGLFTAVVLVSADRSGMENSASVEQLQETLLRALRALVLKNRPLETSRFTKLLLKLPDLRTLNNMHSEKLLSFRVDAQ
PG9 binder – PG9 antibody binding by small molecule; TR-FRET gp120-PG9 antibody binding; inhibition, % at 6.7 µM; 360,000 compounds, 0.43% hits; AID 624416; in the data active = inhibition above about 8.5%
NR2E3 ag-2 – activates human photoreceptor nuclear receptor NR2E3; Q9Y5X4; GST-NR2E3/biotin-RetCOR TR-FRET, 1536-well; inhibition of corepressor binding, % at 4.78 µM; 320,000 compounds, 0.12% hits; AID 2300;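 active = percent inhibition above the cutoff of mean plus 3 SD of all tested compounds, set per screening campaign, cut at about 20% in these data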
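Material: NR2E3–RetCOR corepressor complex | Quantity: 1.35 nM GST-tagged NR2E3 final | Schedule: 5 h at 4 °C | Replication: Singlicate compound wells | Reagent: RetCOR corepressor, biotinylated, 7 nM | Controls: Biotin wells as high control, 0.6% DMSO wells as low control | Signal: TR-FRET, Eu(K)-anti-GST donor, streptavidin-D2 acceptor, ex 340, em 617/671 nm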
rCAG binder conf – r(CAG) RNA repeat binding, confirmation | shares compounds with rCAG RNA binder | TO-PRO-1 dye displacement fluorescence | inhibition, % at 3 µM | 4,300 compounds, 70% hits;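 active = inhibition above a per-plate cutoff, the mean inhibition of sample wells plus 3 SD, cut at about 35% in these data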;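 also: loss of TO-PRO-1 fluorescence as compound displaces dye from 1x1 AA loop RNA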
dCAG dye counter – disrupts DNA CAG TO-PRO-1 complex, flagging rCAG hits. shares compounds with rCAG RNA binder. d(CAG) DNA oligo TO-PRO-1 dye displacement, fluorescence. inhibition, % at 3 µM. 4,300 compounds, 94% hits;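 active = inhibition above its plate's cutoff, the mean test-well inhibition plus 3 SD, cut at about 4.8% in these data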;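 also: hits displace the dye from DNA and so lower well fluorescence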
DNA CAG DR – counter-screen for rCAG binders: inhibitors of DNA CAG TO-PRO-1 complex; shares compounds with rCAG RNA binder; DNA CAG/GTC duplex TO-PRO-1 dye displacement fluorescence; IC50, µM; 250 compounds, 20% hits; AID 686960; in the data active = IC50 below about 10 µM
Numbers stand for hits; - = inactive; . = no result shown. Compounds with a hit are over-represented: about 2.6% of the library has one in this group of screens.

SMILES	rCAG RNA binder	NR2E3 ag-1	Rev-erbA mod	PG9 binder	NR2E3 ag-2	rCAG binder conf	dCAG dye counter	others
CCN(Cc1ccccc1)S(=O)(=O)c1ccc(C(=O)Nc2nnc(C3CC3)o2)cc1	45.3	-	-	-	-	36.1	11.7
C=CCSc1nnc(-c2ccccc2NC(=O)CC)c(=O)[nH]1	51	-	-	-	-	-	-
O=C1NN(c2ccccc2)C(=O)/C1=C\c1ccc(-c2cc([N+](=O)[O-])ccc2O)o1	36	-	-	-	.	44	19
O=C(NC1CCN(Cc2ccccc2)CC1)c1cccc(S(=O)(=O)Nc2cc(C(F)(F)F)ccc2Cl)c1	64	-	-	-	-	55	17
CCOC(=O)c1ccc(NC(=O)CC2S/C(=N/N=C/c3c[nH]c4ccccc34)NC2=O)cc1 (stereo not given)	78	-	-	-	-	85	47
CC(=O)Nc1ccc(C(=O)N2CCCCC2c2cc(C(=O)NCc3cccnc3)no2)cc1 (stereo not given)	-	-	-	-	.	.	.
CC1(C(=O)NS(=O)(=O)c2ccc(Cl)cc2)CCN1C(=O)Cc1ccc(-c2ccccc2)cc1 (stereo not given)	66.1	-	-	-	.	63.6	23.2
N#CCCn1cc(C(=O)CN2C(=O)NC3(CCCCCC3)C2=O)c2ccccc21	-	-	-	-	-	.	.
CCNC(=O)C1(C)CCN(C(=O)c2ccc(N(C)C)cc2)C1 (stereo not given)	-	-	-	-	.	.	.
Cc1ccc(Nc2ccc(N)cc2S(=O)(=O)O)cc1	36	-	-	-	-	-	7.2
CN(C(=O)COC(=O)c1cc(NS(=O)(=O)c2cc([N+](=O)[O-])ccc2Cl)ccc1O)C1CCCCC1	56	-	-	-	-	53	17
Cc1ccc(NC(=O)N2CCc3ccccc32)cc1	-	-	-	-	-	.	.
CN(Cc1ccccc1)C(=O)C1CCN(S(=O)(=O)c2ccc3nc4c(c(C(=O)O)c3c2)CCCC4)CC1	54	-	-	-	-	54	17
Cc1cc(NS(=O)(=O)c2ccc(NC(=O)/C=C/c3ccccc3Cl)cc2)no1	71.0	-	-	-	-	56.3	22.5
O=S(=O)(/C(=C/c1ccc(C(F)(F)F)cc1)c1nc2ccccc2[nH]1)c1ccccc1	-	-	-	-	-	.	.
O=C(c1ccc([N+](=O)[O-])o1)N1CCN(c2nc3c(Cl)cccc3s2)CC1	-	-	-	-	-	.	.
C=CCOC(=O)CCCCCCCC	-	-	-	-	-	.	.
C=CCOc1c(OC)cc(/C=N/Nc2cccc(C(=O)O)c2)c(Br)c1Br	51.1	-	-	-	-	70.0	31.4	DNA CAG DR=8.34
Cc1ccc(-c2csc(NC(=O)CSc3nc4ccccc4[nH]3)n2)cc1	-	-	-	-	.	.	.
O=C(NN=Cc1cc(Br)c(O)c(Br)c1)c1ccccc1NS(=O)(=O)c1cccs1	40	-	-	-	.	35	10
Cc1nc(C)c2c(=O)cc(-c3ccccc3)[nH]c2n1	-	-	-	-	-	.	.
CC1(C(=O)NS(=O)(=O)c2cccc(F)c2)CCN1C(=O)c1ccccc1CCc1ccccc1 (stereo not given)	52	-	-	-	.	43	11
CN(c1ccc(O)cc1)c1nc(O)c(C2=c3ccccc3=NC2=O)s1	49	-	-	-	-	-	9.2
CC1=C(C#N)C(c2ccoc2)C(C(=O)OCc2ccccc2)=C(N)S1 (stereo not given)	-	-	-	-	-	.	.
Cn1c(SCC(=O)NCC2CCCO2)ncc(C(=O)Nc2ccc(F)cc2)c1=O (stereo not given)	-	-	-	-	-	.	.
SMILES	rCAG RNA binder	NR2E3 ag-1	Rev-erbA mod	PG9 binder	NR2E3 ag-2	rCAG binder conf	dCAG dye counter	others
C[C@H]1CN([C@@H](C)CO)C(=O)c2cc(NC(=O)NC3CCCCC3)ccc2O[C@H]1CN(C)C(=O)Nc1ccc(C(F)(F)F)cc1	-	-	-	-	.	.	.
Cc1nc(NCCc2ccc(S(N)(=O)=O)cc2)c2c3c(sc2n1)CCC3	-	-	-	-	-	.	.
COc1ccc(N=C2S/C(=C\c3ccco3)C(=O)N2CC(C)C)cc1	-	-	-	-	-	.	.
Cc1ccc2[nH]c3c(c2c1)CCc1cn[nH]c1-3	47	-	-	-	-	-	5.0
Cc1ccc(NC2=Nc3ccccc3N3C2=Nc2c(c(C)nn2-c2ccccc2)C3c2ccc(O)c(O)c2)cc1 (stereo not given)	57.4	-	-	-	.	63.5	41.6
O=C(/C=C/c1ccc(Br)cc1)Nc1ccc(S(=O)(=O)Nc2ncccn2)cc1	37.8	-	.	-	-	-	5.9
CCOc1cc(/C=C(/NC(C)=O)C(=O)O)cc(Cl)c1OCc1ccc(Br)cc1	43.4	-	-	-	-	-	6.7
CS(=O)(=O)c1ccc2nc(NC(=O)Nc3cccc(Cl)c3)sc2c1	71	-	-	-	-	63	47
O=C(Cc1ccc2c(c1)OCCO2)Nc1cc(Cl)ccc1N1CCOCC1	-	-	-	-	.	.	.
O=C1NN(c2ccccc2)C(=O)/C1=C\c1coc2ccc(O)cc2c1=O	36	-	-	-	-	-	-
O=C(COC(=O)CCC(=O)c1ccc(F)cc1)Nc1ccc(Cl)cn1	-	-	-	-	.	.	.
C[C@@H](c1ccccc1)N1C[C@@H](COCc2ccccc2)Oc2cc(N3CCC[C@H]3CO)ccc2S1(=O)=O	-	-	-	-	.	.	.
CC(C)OC(=O)c1c(NC(=O)C2CC=CCC2C(=O)O)sc2c1CCCCC2 (stereo not given)	56	-	-	-	-	68	22
C#CCNC(=O)C[C@H]1C[C@@]2(C(=O)OC)C(=C[C@H](C(C)(C)C)O[C@@H]2C)N(CCc2ccc(OC)c(OC)c2)C1=O	-	.	-	-	.	.	.
CCOC(=O)c1c(NC(=O)c2c(C(=O)O)cccc2[N+](=O)[O-])sc2c1CCCC2	47	-	-	-	-	-	10.0
CC(C)C(=O)N(c1cc2sc(=O)oc2c2ccccc12)S(=O)(=O)c1cccs1	77.5	-	-	-	-	48.0	22.5
COc1cccc2cc(C(C)=O)c(=O)oc12	-	-	-	-	-	.	.
